The text below walks through data of ChEMBL document CHEMBL1123615, “1,3-Dialkyl-4-(iminoarylmethyl)-1H-pyrazol-5-ols. A series of novel potential antipsychotic agents” (J Med Chem, 1987).

Some results are limits rather than exact numbers.

Assay [1] concerns Mus musculus. Put plainly: Inhibition of locomotor activity (LMA) and motor coordination in mice by intraperitoneal administration. It is filed as functional. Particulars: ip. The gist of the method:
(§1)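 Mice scored for inhibition of spontaneous locomotor activity and for ataxia (impaired motor coordination). Nine mice per dose; ED50 derived from at least three doses.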

The test system of assay [2] is Mus musculus. The experiment in a line: Inhibition of ataxia in mice by intraperitoneal administration. It is filed as functional. Particulars: ip. The gist of the method:
as §1

Assay [3] addresses D(2) dopamine receptor (Rattus norvegicus, UniProt P61169). The experiment in a line: In vitro binding affinity against Dopamine receptor D2 by displacement of [3H]haloperidol from rat striatal membranes. It is filed as cell membranes, Membrane. A general note: In a radioligand displacement assay an active substance lowers the binding of a labelled ligand.
For assay [4], the system named is Rattus norvegicus. The experiment in a line: Effect on serum prolactin level, activity expressed as percent control at 23.7 and 27.0 mg/kg per orally. Format: functional. The gist of the method: (§2)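 Rats dosed orally and killed 1 h after administration; serum prolactin measured. Values are means from groups of five animals, expressed as % of vehicle control.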

Assay [5] relates to Rattus norvegicus. The experiment in a line: Inhibition of sidman avoidance in rats, activity expressed as ED50 mg/kg per orally. Format: functional. The settings on record: po. Put shortly: (§3)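 Sidman avoidance in rats or squirrel monkeys with oral dosing; ED50 given in mg/kg.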
In assay [6] the target is alpha-2 adrenergic receptor (Rattus norvegicus). The experiment in a line: Affinity for displacement of [3H]clonidine labeled alpha-2 adrenergic receptor.
Assay [7] relates to Rattus norvegicus. The experiment in a line: Inhibition of self-stimulation in rats, activity expressed as ED50 mg/kg per orally. The settings on record: po. Format: functional. The gist of the method: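 Oral dosing in rats; suppression of high baseline self-stimulation measured; ED50 given in mg/kg.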
A short description of assay [8]: Inhibition of sidman avoidance in squirrel monkeys, activity expressed as ED50 mg/kg per orally. Format: functional. The settings on record: po. The gist of the method:
as §3

Assay [9] has as its target alpha-1 adrenergic receptor (Rattus norvegicus). The experiment in a line: Affinity for displacement of [3H]WB-4101 labeled alpha-1 adrenergic receptor.
Assay [10] concerns the target D(1A) dopamine receptor (Rattus norvegicus, UniProt P18901). Put plainly: Affinity for displacement of [3H]SCH-23390 labeled Dopamine receptor D1. Put shortly: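 [3H]SCH23390 binding (D1 label), run by a method from earlier work. IC50 obtained by non-linear regression over four or five concentrations. Reference standard SCH23390 included.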
Assay [11] can be described thus: Extrapyramidal syndrome(EPS) signs in cebus monkeys, activity expressed as MED mg/kg per orally. It is filed as functional. Particulars: po; read-out: MED. The gist of the method:
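Cebus monkeys previously sensitized to haloperidol, observed for dystonic signs after oral dosing. Minimal effective dose determined in at least three animals.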

Assay [12] has as its system Rattus norvegicus. Put plainly: Effect on serum prolactin level, activity expressed as percent control at 23.7 mg/kg per orally. Format: functional. The settings on record: in the assay text read “27.0 mg/kg” for “23.7 mg/kg”. The gist of the method:
as §2

Assay [13] relates to Rattus norvegicus. The experiment in a line: Effect on serum prolactin level, activity expressed as percent control at 27.0 mg/kg per orally. It is filed as functional. The gist of the method: as §2

D(2) dopamine receptor, sequence (P61169 whole entry): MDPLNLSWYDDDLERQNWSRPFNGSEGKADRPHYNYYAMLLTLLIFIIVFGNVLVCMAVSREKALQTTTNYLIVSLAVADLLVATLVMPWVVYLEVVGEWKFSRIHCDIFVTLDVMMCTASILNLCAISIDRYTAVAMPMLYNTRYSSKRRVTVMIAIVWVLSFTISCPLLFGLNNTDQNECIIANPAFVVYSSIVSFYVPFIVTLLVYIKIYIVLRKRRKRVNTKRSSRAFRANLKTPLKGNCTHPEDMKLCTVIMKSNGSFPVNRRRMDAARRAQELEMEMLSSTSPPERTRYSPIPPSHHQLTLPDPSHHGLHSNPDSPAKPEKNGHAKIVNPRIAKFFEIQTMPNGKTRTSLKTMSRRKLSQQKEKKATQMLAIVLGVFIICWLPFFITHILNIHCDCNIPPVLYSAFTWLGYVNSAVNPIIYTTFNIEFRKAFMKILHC
D(1A) dopamine receptor, sequence (P18901 whole entry): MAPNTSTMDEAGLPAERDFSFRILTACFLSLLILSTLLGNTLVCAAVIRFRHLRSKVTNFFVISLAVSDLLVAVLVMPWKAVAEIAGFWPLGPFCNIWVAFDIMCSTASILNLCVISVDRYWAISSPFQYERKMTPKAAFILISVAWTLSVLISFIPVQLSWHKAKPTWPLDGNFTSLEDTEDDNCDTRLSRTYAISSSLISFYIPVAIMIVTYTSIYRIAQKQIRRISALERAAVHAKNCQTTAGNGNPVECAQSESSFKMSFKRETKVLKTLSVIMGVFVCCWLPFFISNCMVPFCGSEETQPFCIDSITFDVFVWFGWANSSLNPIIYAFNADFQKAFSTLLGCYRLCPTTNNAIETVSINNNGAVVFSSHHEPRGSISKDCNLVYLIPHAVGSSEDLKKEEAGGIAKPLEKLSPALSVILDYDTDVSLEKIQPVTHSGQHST

By ED50 is commonly meant the midpoint of the dose-response relation. The low end stands for greater potency, the high end for weaker potency. The IC50 is the concentration needed to halve the response being measured. A lower IC50 goes with greater potency in that assay. `CCn1[nH]c(C)c(C(=N)c2ccccc2)c1=O`: the ED50 turned out to be 11.8 mg/kg in [1] and 21.5 mg/kg in assay [2]. The IC50 in assay [3] is more than 10 µM.
`Cc1[nH]n(C)c(=O)c1C(=N)c1ccc(Cl)cc1`: the ED50 was 18.9 mg/kg in assay [1] and more than 56 mg/kg in [2].
For the compound `Cc1[nH]n(C)c(=O)c1C(=N)c1cccc(F)c1`, the ED50 was 35.6 mg/kg in assay [1] and 63.6 mg/kg in assay [2]. This compound yielded an IC50 in assay [3] of more than 10 µM.
With `Cc1[nH]n(C)c(=O)c1C(=N)c1ccc(N)cc1`, the ED50 in assay [1] and in assay [2] was more than 100 mg/kg in each case.
Turning to `C/N=C(/c1cccc(Cl)c1)c1c(C)[nH]n(C)c1=O`, the ED50 in assay [1] is 50.5 mg/kg; in assay [2], 73.1 mg/kg.
For the compound `CC(=O)/N=C(\c1cccc(Cl)c1)c1c(C)[nH]n(C)c1=O`, the ED50 was 25.1 mg/kg in assay [1] and more than 100 mg/kg in [2]. In addition, the IC50 in [3] is more than 1 µM.
With `Cc1[nH]n(C)c(=O)c1C(=N)c1ccc([N+](=O)[O-])cc1`, the ED50 in assay [1] and in assay [2] was more than 90 mg/kg throughout.
For the compound `Cc1[nH]n(C(C)C)c(=O)c1C(=N)c1cccc(Cl)c1`, the results for the ED50 in assay [1] and in assay [2] were 25 mg/kg and more than 30 mg/kg, respectively. In addition, in assay [3], the IC50 was more than 10 µM.
As to `Cc1[nH]n(C)c(=O)c1C(=N)c1cc(Cl)cc(Cl)c1`, the ED50 was 34.9 mg/kg in assay [1] and more than 100 mg/kg in assay [2].
Take `CCCCn1[nH]c(C)c(C(=N)c2cccc(Cl)c2)c1=O`: the median effective dose (ED50) is 88.3 mg/kg in assay [1] and 62.5 mg/kg in [2].
In the case of `CCCn1[nH]c(C)c(C(=N)c2cccc(Cl)c2)c1=O`, the ED50 was 21.5 mg/kg in assay [1] and more than 30 mg/kg in assay [2]. For the same compound, the IC50 in [3] was more than 10 µM.
In the case of `CCCn1[nH]c(C)c(C(=N)c2ccccc2)c1=O`, the ED50 in assay [1] was found to be 11.6 mg/kg; in assay [2], 25.2 mg/kg.
In the same order, the values of `Cn1[nH]cc(C(=N)c2cccc(Cl)c2)c1=O` are 47.8 mg/kg and more than 100 mg/kg.
The like results for `Cc1cccc(C(=N)c2c(C)[nH]n(C)c2=O)c1` were, in that order, 33.1 mg/kg and 79.3 mg/kg.
The like results for `Cc1[nH]n(C)c(=O)c1C(=N)c1ccco1` were, in that order, 33.6 mg/kg and more than 100 mg/kg.
For `Cc1[nH]n(C)c(=O)c1/C(=N/C(=O)C(Cl)Cl)c1cccc(Cl)c1`, the figures for the ED50 in [1] and in assay [2] were 35.5 mg/kg and more than 100 mg/kg, respectively. This compound showed a concentration for half-maximal inhibition (IC50) in assay [3] of more than 1 µM.
In the case of `Cc1[nH]n(C)c(=O)c1C(=N)c1cccs1`, the values for the ED50 in assay [1] and in assay [2] were 40.5 mg/kg and more than 90 mg/kg, respectively.
In the same order, the values of `COc1ccccc1C(=N)c1c(C)[nH]n(C)c1=O` are 46.6 mg/kg and 87.9 mg/kg.
As to `Cc1[nH]n(C)c(=O)c1C(=N)c1ccc2ccccc2c1`, the ED50 in assay [1] is 65.6 mg/kg; in [2], more than 100 mg/kg.
`Cc1[nH]n(C)c(=O)c1C(=N)c1cccc(Cl)c1`: the Control in [4] was -25%. Besides, the ED50 is 17 mg/kg in [5]; 23.7 mg/kg in assay [7]; 16.3 mg/kg in assay [8]; 15.2 mg/kg in assay [1]; more than 100 mg/kg in [2]. The IC50 in [6], in assay [9], in [3] and in [10] was more than 10 µM in each case. Besides, the minimal effective dose in assay [11] is more than 100 mg/kg.
For `Cc1[nH]n(C)c(=O)c1C(=N)c1cccc(Br)c1`, the ED50 was 20.5 mg/kg in assay [1] and more than 30 mg/kg in assay [2]. For the same compound, the IC50 in [3] is more than 10 µM.
`Cc1ccc(C(=N)c2c(C)[nH]n(C)c2=O)cc1`: the ED50 in assay [1] and in assay [2] was more than 100 mg/kg in each case.
With `COc1ccc(C(=N)c2c(C)[nH]n(C)c2=O)cc1`, the ED50 in [1] and in [2] was more than 100 mg/kg throughout.
For `Cc1[nH]n(C)c(=O)c1C(=N)c1ccc(C(F)(F)F)cc1`, the ED50 in [1] was 31.4 mg/kg; in [2], more than 30 mg/kg. In assay [3], this compound showed a half-inhibitory concentration (IC50) of more than 10 µM.
As for `Cc1[nH]n(C)c(=O)c1C(=N)c1cccc([N+](=O)[O-])c1`, the ED50 in assay [1] is 38.8 mg/kg; in assay [2], more than 100 mg/kg.
The like results for `Cc1[nH]n(C)c(=O)c1C(=N)c1cccc(C(F)(F)F)c1` were, in that order, more than 30 mg/kg and more than 30 mg/kg.
For `Cc1[nH]n(C)c(=O)c1C(=N)c1ccccc1`, the ED50 in assay [1] worked out at 13.9 mg/kg; in [2] it was 30.2 mg/kg. This compound also had an IC50 in assay [3] of more than 10 µM.
For the compound `Cn1[nH]cc(C(=N)c2ccccc2)c1=O`, the ED50 is 49.1 mg/kg in [1] and more than 100 mg/kg in assay [2].
In the same order, the values of `CCc1[nH]n(C)c(=O)c1C(=N)c1cccc(Cl)c1` are 60.6 mg/kg and 47.6 mg/kg.
The like results for `Cc1[nH]n(C)c(=O)c1C(=N)c1ccccc1Cl` were, in that order, 31.1 mg/kg and 50.8 mg/kg.
In the case of `CCn1[nH]c(C)c(C(=N)c2cccc(Cl)c2)c1=O`, the ED50 turned out to be 16 mg/kg in assay [1] and 45.3 mg/kg in assay [2]. In [3], the IC50 is more than 10 µM.
Turning to `Cc1[nH]n(C)c(=O)c1C(=N)c1ccc(F)cc1`, the figures for the ED50 in assay [1] and in assay [2] were 15 mg/kg and more than 30 mg/kg, respectively. This compound also showed an IC50 in assay [3] of more than 10 µM.
Turning to `Cc1[nH]n(C)c(=O)c1C(=N)c1ccc(Cl)c(Cl)c1`, the ED50 is 26.4 mg/kg in [1] and more than 30 mg/kg in assay [2].
In the same order, the values of `CCCCn1[nH]c(C)c(C(=N)c2ccccc2)c1=O` are 48.7 mg/kg and more than 100 mg/kg.
Regarding `Cc1[nH]n(C)c(=O)c1/C(=N/C(=O)C(F)(F)F)c1cccc(Cl)c1`, the ED50 in assay [1] is 17.9 mg/kg; in [2], more than 100 mg/kg. This compound yielded an IC50 in [3] of more than 10 µM.
In the case of `CN1CCN(C2=Nc3cc(Cl)ccc3Nc3ccccc32)CC1` [CLOZAPINE], it took a dose of 10 mg/kg to reach the 50% effect level in [2] (ED50).
As for `CSc1ccc2c(c1)N(CCC1CCCCN1C)c1ccccc1S2` (stereo not given) [THIORIDAZINE], the ED50 in assay [5] is 14.4 mg/kg; in assay [7] it was 28.3 mg/kg; in assay [8] it was 4 mg/kg; in assay [1], 2.9 mg/kg; in assay [2] it was more than 100 mg/kg. Also, the Control in assay [12] and in [13] was 918% in each case. Also, in [11], the minimal effective dose was determined as 2.5 mg/kg.
